For data set [1], the species on record is Homo sapiens. Description: Thermal stabilization of human telomeric G-quadruplex FAM-TTAGGGTTAGGGTTAGGGTTAGGG-TAMRA DNA assessed as melting temperature at 1:5 DNA:ligand ratio by FRET assay. A digest of the protocol: (§1)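 Telomeric quadruplex (TTAGGG)4, 200 nM, dual-labelled, in 100 mM KCl, Tris-HCl buffer. Melted with ligand at r = 1, 2, 3, 4 or 5 ([ligand]/[quadruplex]). Samples equilibrated 5 min at 20 °C, then heated in 1 °C/min steps to 95 °C; TM read from the donor/acceptor emission.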

Data set [2] is filed under the species Homo sapiens. The data set is described as follows: Thermal stabilization of human telomeric G-quadruplex FAM-TTAGGGTTAGGGTTAGGGTTAGGG-TAMRA DNA assessed as melting temperature at 1:2 DNA:ligand ratio by FRET assay. A digest of the protocol:
as §1

Data set [3] has as its system T-24. The data set is described as follows: Binding affinity to HRAS G-quadruplex DNA in human T24 cells assessed as reduction in p21HRAS level at 5 uM by immunoblotting analysis relative to control.
For data set [4], the species on record is Homo sapiens. Description: Thermal stabilization of human telomeric G-quadruplex FAM-TTAGGGTTAGGGTTAGGGTTAGGG-TAMRA DNA assessed as melting temperature at 1:4 DNA:ligand ratio by FRET assay. A digest of the protocol: as §1
Data set [5] relates to T-24. Description: Cellular uptake in human T24 cells assessed as accumulation in nucleoplasm at 2.5 uM after 2 hrs by propidium iodide staining-based confocal microscopic analysis. The data set is classed as ADME, cell-based. The conditions noted are these: t-24, 2 h. The procedure, abridged:
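T24 cells plated (3 × 10^5) on coverslips and treated after 24 h with 2.5 μM ligand for 2 h. Fixed in 3% paraformaldehyde and permeabilized with Triton X-100. Cytoplasm immunostained for DRP1 with FITC secondary; nuclei stained with propidium iodide plus RNase A. Ligand red fluorescence excited at 543 nm; confocal Z-sections at 2 μm intervals.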

The species named for data set [6] is Homo sapiens. Description: Thermal stabilization of human telomeric G-quadruplex FAM-TTAGGGTTAGGGTTAGGGTTAGGG-TAMRA DNA assessed as melting temperature at 1:3 DNA:ligand ratio by FRET assay. A digest of the protocol: as §1
In data set [7] the test system is T-24. The data set is described as follows: Cellular uptake in human T24 cells at 4 degC by FACS flow cytometric analysis. Format: ADME, cell-based. The procedure, abridged:
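T24 cells incubated with ligand at 4 °C or 37 °C. Intracellular ligand fluorescence measured by flow cytometry in the FL3 (680 nm) channel.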
On the technique in general: A flow cytometer gives signals particle by particle.

The species entered for data set [8] is Homo sapiens. Description: Thermal stabilization of human telomeric G-quadruplex FAM-TTAGGGTTAGGGTTAGGGTTAGGG-TAMRA DNA assessed as melting temperature at 1:1 DNA:ligand ratio by FRET assay. A digest of the protocol:
as §1

For data set [9], the species on record is Homo sapiens. Description: Binding affinity to 32mer duplex DNA (unknown origin) at 5 uM by UV-vis titration.
For data set [10], the system named is T-24. The data set is described as follows: Cellular uptake in human T24 cells at 0.5 to 10 uM after 10 mins to 8 hrs by flow cytometric analysis. Format: ADME, cell-based. The conditions noted are these: t-24, 10 µM. The procedure, abridged:
(§2)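 Flow cytometric uptake of 10 μM ligand over time (15 min, 1, 2, 6, 8 h; T24, and up to 8 h in NIH 3T3 and 293). Cells plated at 5 × 10^4 per well the day before. Ligand fluorescence detected in FL3 (680 nm), at least 10,000 cells acquired.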

Data set [11] concerns HEK293. Description: Cellular uptake in human HEK293 cells at 0.5 to 10 uM after 8 hrs by flow cytometric analysis. Format: ADME, cell-based. The settings on record: hek293, 8 h. A digest of the protocol:
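Cells plated at 5 × 10^4 per well and treated next day with ligand at […] for 8 h. Then trypsinized, resuspended in PBS and analysed by flow cytometry (488 nm excitation, FL3 680 nm, log scale), at least 10,000 cells per sample. Uptake read from intrinsic ligand red fluorescence.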

Data set [12] deals with HEK293. The data set is described as follows: Cellular uptake in human HEK293 cells at 0.5 to 10 uM after 10 mins to 8 hrs by flow cytometric analysis. The data set is classed as ADME, cell-based. The conditions noted are these: hek293, 10 µM. A digest of the protocol: as §2

Structures are written as SMILES. Activity calls are given as the source filed them. The calls are words filed in the database; no cut-off is given here.

Regarding `N=C(N)NCCCCNc1c2c(c(NCCCCNC(=N)N)c3sccc13)C(=O)c1ccccc1C2=O`, the Tm in data set [1] came out at 83.7 °C; in data set [2], 76.3 °C; in data set [4], 81.1 °C; in data set [6], 79.1 °C; in data set [8] it was 58.5 °C. In data set [3], the result was Active. The Drug uptake result in data set [5] and in data set [7] was “Active” each time.
Take `N=C(N)NCCNc1c2c(c(NCCNC(=N)N)c3sccc13)C(=O)c1ccccc1C2=O`: the outcome in [9] and in data set [3] was Active. For the same compound, the Drug uptake result in data set [10], in data set [7], in data set [11] and in data set [12] was “Active” in each case.

Values taken from ChEMBL document CHEMBL2346582, “Guanidino anthrathiophenediones as G-quadruplex binders: uptake, intracellular localization, and anti-Harvey-Ras gene activity in bladder cancer cells” (J Med Chem, 2013).
